Reference: ChEMBL document CHEMBL1649179, “Pharmacokinetics of LB80331 and LB80317 following oral administration of LB80380, a new antiviral agent for chronic hepatitis B (CHB), in healthy adult subjects, CHB patients, and mice” (Antimicrob Agents Chemother, 2009)

Legend:
[1] = tested on: Homo sapiens; assay: Oral clearance in chronic hepatitis B virus infected patient assessed as (1-((2-amino-9H-purin-9-yl)methyl)cyclopropoxy)me at 120 mg, po qd for 4 weeks by LC-MS analysis; assay type: ADME, organism-based; conditions: in vivo, 672 h
How it was run: (§1)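 Oral LB80380 was given once daily for 4 weeks to CHB patients. Plasma LB80331 was quantified by validated LC-MS/MS after protein precipitation, with stable-isotope internal standard, at baseline and steady state (weeks 2–4), 0–24 h postdose. Noncompartmental CL/F was calculated as dose (adjusted for LB80380/LB80331 molecular weights) divided by AUC (AUC0-∞ single dose; AUC0-24 steady state).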

[2] = tested on: Homo sapiens; assay: Tmax in chronic hepatitis B virus infected patient assessed as (1-((2-amino-9H-purin-9-yl)methyl)cyclopropoxy)me at 240 mg, po qd for 4 weeks by LC-MS analysis; assay type: ADME, organism-based; conditions: in vivo, 672 h
How it was run: (§2)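 Daily oral LB80380 was given to CHB patients over 4 weeks. Blood was drawn on day 1 and at steady state (weeks 2–4), predose and 0.5–24 h postdose. Plasma LB80331 (LLOQ 5 ng/ml) and LB80317 (LLOQ 10 ng/ml) were measured by LC-MS/MS after protein-precipitation extraction. Tmax was taken by noncompartmental analysis.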

[3] = tested on: Plasma; assay: AUC (0 to 36 hrs) in CD-1 mouse plasma assessed as (1-((2-amino-9H-purin-9-yl)methyl)cyclopropoxy)me at 30 mg/kg, po administered as single dose by LC-MS analysis; assay type: ADME, organism-based; parameters: time < 36 hr, dose 30 mg/kg, route oral; conditions: in vivo
How it was run: (§3)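 Male CD-1 mice given a single oral dose in 100% PEG 400. Samples extracted with perchloric acid and neutralized with ammonium bicarbonate. One aliquot assayed for the free analyte; the other treated with calf intestinal phosphatase to give the total including di-/triphosphates. Analysis by LC-MS/MS.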

[4] = tested on: Homo sapiens; assay: Oral clearance in chronic hepatitis B virus infected patient assessed as (1-((2-amino-9H-purin-9-yl)methyl)cyclopropoxy)me at 60 mg, po administered as single dose by LC-MS analysis; assay type: ADME, organism-based; conditions: in vivo; how it was run: as §1
[5] = tested on: Homo sapiens; assay: Cmax in chronic hepatitis B virus infected patient assessed as (1-((2-amino-9H-purin-9-yl)methyl)cyclopropoxy)me at 240 mg, po administered as single dose by LC-MS analysis; assay type: ADME, organism-based; parameters: dose 240 mg, route oral; conditions: in vivo
How it was run: (§4)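 CHB patients (HBsAg/HBeAg positive), six per dose cohort, given a first oral dose on day 1. Plasma sampled at baseline. Analysis by validated LC-MS/MS after protein precipitation with a stable-isotope internal standard; LLOQ 5 ng/ml for LB80331. Noncompartmental analysis gives Cmax and AUC0-∞.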

[6] = tested on: Homo sapiens; assay: Tmax in chronic hepatitis B virus infected patient assessed as (1-((2-amino-9H-purin-9-yl)methyl)cyclopropoxy)me at 30 mg, po administered as single dose by LC-MS analysis; assay type: ADME, organism-based; conditions: in vivo; how it was run: as §2
[7] = tested on: Homo sapiens; assay: Cmax in high fat diet fed healthy human assessed as (1-((2-amino-9H-purin-9-yl)methyl)cyclopropoxy)me at 60 mg, po administered as single dose by LC-MS analysis; assay type: ADME, organism-based; parameters: dose 60 mg, route oral; conditions: in vivo
How it was run: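 Healthy subjects given a single oral dose after an overnight fast or after a high-fat breakfast. Plasma LB80331 measured by validated LC-MS/MS (LLOQ 5 ng/ml) after protein precipitation. Cmax by noncompartmental analysis.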

[8] = tested on: Homo sapiens; assay: Half life in chronic hepatitis B virus infected patient assessed as (1-((2-amino-9H-purin-9-yl)methyl)cyclopropoxy)me at 30 mg, po qd for 4 weeks by LC-MS analysis; assay type: ADME, organism-based; conditions: in vivo, 672 h
How it was run: (§5)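 CHB patients given LB80380 orally once daily for 4 weeks. Plasma was sampled on day 1 and at steady state (weeks 2–4), predose and 0.5, 1, 2, 3, 4, 6, 8 and 24 h postdose. LB80331 was measured by validated LC-MS/MS (LLOQ 5 ng/ml). Terminal-phase apparent t1/2 came from noncompartmental analysis and was flagged if extrapolated AUC exceeded 20% of AUC0-24.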

[9] = tested on: Homo sapiens; assay: Oral clearance in chronic hepatitis B virus infected patient assessed as (1-((2-amino-9H-purin-9-yl)methyl)cyclopropoxy)me at 60 mg, po qd for 4 weeks by LC-MS analysis; assay type: ADME, organism-based; conditions: in vivo, 672 h; how it was run: as §1
[10] = tested on: Homo sapiens; assay: AUC (0 to infinity) in chronic hepatitis B virus infected patient assessed as (1-((2-amino-9H-purin-9-yl)methyl)cyclopropoxy)me at 30 mg, po administered as single dose by LC-MS analysis; assay type: ADME, organism-based, Plasma; parameters: dose 30 mg, time infinity, route oral; conditions: in vivo; how it was run: as §4
[11] = tested on: Homo sapiens; assay: Half life in chronic hepatitis B virus infected patient assessed as (1-((2-amino-9H-purin-9-yl)methyl)cyclopropoxy)me at 240 mg, po qd for 4 weeks by LC-MS analysis; assay type: ADME, organism-based; conditions: in vivo, 672 h; how it was run: as §5
[12] = tested on: Liver; assay: Half life in CD-1 mouse liver assessed as (1-((2-amino-9H-purin-9-yl)methyl)cyclopropoxy)me at 30 mg/kg, po administered as single dose by LC-MS analysis; assay type: ADME, organism-based; parameters: dose 30 mg/kg, route oral; conditions: in vivo; how it was run: as §3
[13] = tested on: Liver; assay: Half life in CD-1 mouse liver assessed as di- and triphosphates of (1-((2-amino-9H-purin-9-yl)methyl)cyclopropoxy)me at 30 mg/kg, po administered as single dose by LC-MS analysis; assay type: ADME, organism-based; parameters: dose 30 mg/kg, route oral; conditions: in vivo; how it was run: as §3
[14] = tested on: Homo sapiens; assay: Oral clearance in chronic hepatitis B virus infected patient assessed as (1-((2-amino-9H-purin-9-yl)methyl)cyclopropoxy)me at 240 mg, po administered as single dose by LC-MS analysis; assay type: ADME, organism-based; conditions: in vivo; how it was run: as §1
[15] = tested on: Homo sapiens; assay: Oral clearance in chronic hepatitis B virus infected patient assessed as (1-((2-amino-9H-purin-9-yl)methyl)cyclopropoxy)me at 240 mg, po qd for 4 weeks by LC-MS analysis; assay type: ADME, organism-based; conditions: in vivo, 672 h; how it was run: as §1
[16] = tested on: Plasma; assay: AUC (0 to infinity) in CD-1 mouse plasma assessed as (1-((2-amino-9H-purin-9-yl)methyl)cyclopropoxy)me at 30 mg/kg, po administered as single dose by LC-MS analysis; assay type: ADME, organism-based; parameters: time infinity, dose 30 mg/kg, route oral; conditions: in vivo; how it was run: as §3
[17] = tested on: Liver; assay: Cmax in CD-1 mouse liver assessed as di- and triphosphates of (1-((2-amino-9H-purin-9-yl)methyl)cyclopropoxy)me at 30 mg/kg, po administered as single dose by LC-MS analysis; assay type: ADME, organism-based; parameters: dose 30 mg/kg, route oral; conditions: in vivo; how it was run: as §3
[18] = tested on: Homo sapiens; assay: Cmax in chronic hepatitis B virus infected patient assessed as (1-((2-amino-9H-purin-9-yl)methyl)cyclopropoxy)me at 30 mg, po administered as single dose by LC-MS analysis; assay type: ADME, organism-based; parameters: dose 30 mg, route oral; conditions: in vivo; how it was run: as §4
[19] = tested on: Liver; assay: Tmax in CD-1 mouse liver assessed as di- and triphosphates of (1-((2-amino-9H-purin-9-yl)methyl)cyclopropoxy)me at 30 mg/kg, po administered as single dose by LC-MS analysis; assay type: ADME, organism-based; parameters: dose 30 mg/kg, route oral; conditions: in vivo
How it was run: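 Male CD-1 mice received 30 mg/kg orally in 100% PEG 400. Plasma and snap-frozen liver were taken from 3 mice per time point at 1, 2, 4, 6, 10, 24 and 36 h. Samples were extracted with perchloric acid and neutralized with ammonium bicarbonate. Free LB80331/LB80317 was measured directly by LC-MS/MS; total, including di- and triphosphates, was measured after calf intestinal phosphatase treatment.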

[20] = tested on: Homo sapiens; assay: Cmax in chronic hepatitis B virus infected patient assessed as (1-((2-amino-9H-purin-9-yl)methyl)cyclopropoxy)me at 60 mg, po qd for 4 weeks by LC-MS analysis; assay type: ADME, organism-based; parameters: dose 60 mg, route oral; conditions: in vivo, 672 h
How it was run: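 CHB patients, oral once daily for 4 weeks. Plasma sampled at steady state (weeks 2–4), predose and at 0.5, 1, 2, 3, 4, 6, 8 and 24 h postdose. LB80331 measured by validated LC-MS/MS (LLOQ 5 ng/ml) after protein precipitation with a stable-isotope internal standard. Cmax by noncompartmental analysis.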

Q: With `Nc1ncc2ncn(CC3(OCP(=O)(O)O)CC3)c2n1` [BESIFOVIR] as the molecule, how does the CL/F [1] read?
A: 304 mL/min

Q: And the Tmax [2]?
A: 2 h

Q: What about the AUC [3] of the same molecule?
A: 17 µM·h

Q: What about the CL/F [4] of the same molecule?
A: 244 mL/min

Q: And the Cmax [5]?
A: 1076 ng/mL

Q: And the Tmax [6]?
A: 1.5 h

Q: What about the Cmax [7] of the same molecule?
A: 246 ng/mL

Q: And the t1/2 [8]?
A: 2.5 h

Q: What about the CL/F [9] of the same molecule?
A: 273 mL/min

Q: And the AUC [10]?
A: 1069 ng·h/mL

Q: And the t1/2 [11]?
A: 3.3 h

Q: And the t1/2 [12]?
A: 2.8 h

Q: What about the t1/2 [13] of the same molecule?
A: 3.2 h

Q: And the CL/F [14]?
A: 363 mL/min

Q: What about the CL/F [15] of the same molecule?
A: 416 mL/min

Q: What about the AUC [16] of the same molecule?
A: 17 µM·h

Q: And the Cmax [17]?
A: 17 µM

Q: What about the Cmax [18] of the same molecule?
A: 200 ng/mL

Q: What about the Tmax [19] of the same molecule?
A: 1 h

Q: What about the Cmax [20] of the same molecule?
A: 362 ng/mL
